# Hits are enriched below; roughly 3.4% of the tested compounds scored in any of these assays.
# RanGTP-Imp inh: inhibitors of RanGTP-importin-beta interaction, primary screen, biochemical, FRET, CFP-Ran, YFP-importin-beta, homogeneous | actives 1.1% (n = 300,000) | inhibition, % (no concentration beside the values) | cell-free CFP-Ran/YFP-importin-beta FRET ratio;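 active = more than half of the replicate wells show a fall in the fluorescence ratio signal beyond about 16%, limit read from the data, passing the limit was not always enough; inconclusive = exactly half of the replicate wells pass the set limit; inactive = fewer than half of replicates pass the limit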;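 note: 0% = DMSO wells and 100% = Ran loaded with GDP instead of GTP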
# Runt-CBFb FRET: blocks binding of human RUNX1 Runt domain to CBFb | Cerulean-Runt/Venus-CBFb FRET ratio 530/480, 1 h | inhibition, % at 20 µM | actives 0.46% (n = 220,000) | AID 1496;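 active = inhibition over about 50% at 20 µM in the single-dose screen, limit read from the data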;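 note: 0% = DMSO wells and 100% = excess unlabeled CBFb competitor control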
# Target sequence (Q01196 whole entry, looked up, the tested form may be a part): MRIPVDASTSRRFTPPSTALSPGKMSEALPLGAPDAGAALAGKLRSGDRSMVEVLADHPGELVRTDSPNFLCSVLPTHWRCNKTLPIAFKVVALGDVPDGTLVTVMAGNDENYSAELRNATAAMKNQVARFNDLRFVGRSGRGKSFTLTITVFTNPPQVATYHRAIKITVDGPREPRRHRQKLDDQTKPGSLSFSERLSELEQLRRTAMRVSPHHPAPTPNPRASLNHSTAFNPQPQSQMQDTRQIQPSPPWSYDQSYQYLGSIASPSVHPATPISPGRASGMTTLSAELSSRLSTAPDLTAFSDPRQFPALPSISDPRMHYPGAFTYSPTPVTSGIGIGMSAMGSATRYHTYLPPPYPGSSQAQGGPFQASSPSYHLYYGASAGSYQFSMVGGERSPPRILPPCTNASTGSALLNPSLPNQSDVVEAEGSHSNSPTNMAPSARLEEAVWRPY
# Target sequence (Q13951 whole entry, looked up, the tested form may be a part): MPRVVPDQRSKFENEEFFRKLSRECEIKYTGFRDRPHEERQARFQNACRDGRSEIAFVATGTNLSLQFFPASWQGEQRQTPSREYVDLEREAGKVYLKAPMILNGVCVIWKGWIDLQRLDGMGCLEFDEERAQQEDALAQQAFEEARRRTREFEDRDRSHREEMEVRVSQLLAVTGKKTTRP
#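 Assay system: Cerulean-Runt domain / Medium: Tris 50 mM pH 7.5, KCl, K2SO4, 0.01% BSA / Timing: protein complex preformed 1 h, compound exposure 1 h, room temperature, dark / Measured by: FRET, excitation 422 nm, emission at 530 and 480 nm / Evaluation: loss of energy transfer signal / Control set: 5 µM unlabeled CBFb as full-inhibition high control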
# Wee1 stabilizer: inhibitors of human Wee1 degradation. HeLa Luc-Wee1K328M stability, luciferase luminescence; 100% = proteasome inhibitor MG132 effect. reporter increase, % at 5 µM. actives 1.2% (n = 220,000). AID 1321;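 active = activation above the mean of all tested compounds plus 3 SD, set per screening run, cut at about 8.8% in these data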;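 note: cells exposed to compound for 20 h before luminescence read; 0% = DMSO alone and 100% = MG132 at 30 µM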
# PHOSPHO1 inh: inhibitors of human PHOSPHO1 phosphatase; Q8TCT1; recombinant PHOSPHO1, absorbance phosphatase assay; inhibition, % at 13.3 µM; actives 1.1% (n = 290,000); in the data active = inhibition above about 60%
# Efa HMGR inh: inhibitors of class II HMG-CoA reductase from Enterococcus faecalis; purified E. faecalis HMGR, NADPH absorbance 340 nm kinetic; inhibition, % at 10 µM; actives 0.41% (n = 190,000); AID 1066;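 active = inhibition above a set limit, the median over all tested compounds plus 3 SD, cut at about 9.5% in these data; inconclusive = no clear call, values can overlap the other calls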;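 note: enzyme runs in reverse so mevalonate oxidation gives rising NADPH absorbance; 0% = complete reaction with DMSO and 100% = background rate lacking mevalonate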
# Runt-SMMHC FRET: inhibitors of human RUNX1 Runt domain binding to CBFb-SMMHC; Q01196+Q13951; Cerulean-Runt/Venus-CBFb-SMMHC FRET ratio 530/480, 1 h; inhibition, % at 20 µM; actives 0.74% (n = 220,000); AID 1434;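 active = mean inhibition across duplicate retests at 20 µM reaching about 50%, limit read from the data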;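 note: 0% = DMSO wells and 100% = wells with excess untagged CBFb-SMMHC; inhibitors lower the FRET ratio by blocking Runt binding to CBFb-SMMHC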
# * = called active by the depositor; ? = inconclusive; · = no result given.
SMILES,RanGTP-Imp inh,Runt-CBFb FRET,Wee1 stabilizer,PHOSPHO1 inh,Efa HMGR inh,Runt-SMMHC FRET
COc1ccc(N2CCN(c3ncnc4c3[nH]c3ccccc34)CC2)cc1,19*,-2,-1,-36,5,-2
CCOC(=O)C1=C(COC(=O)c2cc(OC)c(OC)c(OC)c2)NC(=O)NC1C (centres undefined),1,·,·,·,·,·
Cc1ccc(CSCCNC(=O)CN2C(=O)c3ccccc3S2(=O)=O)cc1,?,0,1,-3,-1,-6
CCOc1ccc(C(=S)NC2CCCCC2)cc1OC,-2,46,0,81*,-3,24
COCCCn1c(CCC(=O)O)ccc1-c1cccs1,55*,22,3,7,5,126*
Cc1nn(CC(=O)NNC(=O)c2cccc(Br)c2)c(C)c1[N+](=O)[O-],0,·,·,38,·,·
Cc1ccccc1OC(C)C(=O)N1CCC(Cc2ccccc2)CC1 (centres undefined),-1,·,·,68*,·,·
COc1ccc(N2C(=O)CS/C2=C\[N+](=O)[O-])cc1,-2,-1,1,-1,15*,-2
C(=N\Nc1nc2ccccc2[nH]1)/c1ccccn1,3,-1,-4,2,2,2
CCOc1ccccc1CN1CCN(Cc2cn(C)nc2-c2ccccc2)CC1CCO (centres undefined),1,-2,-1,60*,-7,2
O=C(O)c1cc(S(=O)(=O)Nc2cccc(Oc3ccccc3)c2)ccc1Br,-1,·,·,16,·,·
COc1cc(C(=O)N2CCN(c3ncnc4sc(C)c(C)c34)CC2)cc(OC)c1OC,2,-1,-4,-8,2,-2
Cc1ccccc1-c1n[nH]c(=S)o1,28,5,1,96*,-11,2
CC(=O)Nc1ccccc1NC(=O)C/C(C)=N/NC(=O)c1ccncc1,·,2,9.3*,45,-2,0
CCCn1nc(NS(=O)(=O)c2ccccc2)c2cc3ccccc3nc21,2,-8,·,-8,-6,-12
Cc1ccc(NC(=O)c2ccc(F)cc2F)cc1NS(C)(=O)=O,-3,3,9.2*,32,·,2
CCCn1c(CCC(=O)O)ccc1-c1cccs1,?,11,2,27,-12,26
Cc1c(O)ccc2c(CC(=O)N[C@@H](Cc3ccc(O)cc3)C(=O)O)cc(=O)oc12,52*,·,·,20,·,·
Clc1cccc(-c2nnc(SC/C=C/c3ccccc3)n2Cc2ccco2)c1,·,6,0,21,-3,5
CCCn1c2ccccc2c2cnn(CC(=O)NCCCN3CCN(c4ccccc4)CC3)c(=O)c21,2,·,·,30,·,·
O=C(NCc1cccnc1)Nc1cccc([N+](=O)[O-])c1,-12,·,·,17,·,·
Cc1ccc(Cl)cc1NC(=O)CNC(=O)N1CC(=O)Nc2ccccc21,7,·,·,80*,·,·
COc1ccc(CC(=O)N2CCN(C(=O)Cc3ccc(OC)cc3)CC2)cc1,2,-2,1,11,3,-5
O=C(CCCN1C(=O)/C(=C/c2cccs2)SC1=S)NNC(=O)c1ccncc1,-1,-1,-5,32,-4,5
O=C(Nc1ccc2c(c1)OCCO2)C1CCCN(S(=O)(=O)c2cnc[nH]2)C1 (centres undefined),143*,-1,-1,-2,2,4
SMILES,RanGTP-Imp inh,Runt-CBFb FRET,Wee1 stabilizer,PHOSPHO1 inh,Efa HMGR inh,Runt-SMMHC FRET
COc1ccccc1Nc1ncnc2c1c(C)c(C)n2CCO,-3,·,·,18,·,·
O=C(O)c1cc(S(=O)(=O)Nc2ccc3oc(=O)sc3c2)ccc1O,6,50,0,63*,8,8
O=C(CCC1CCCCC1)Nc1ccccc1O,?,1,6,14,2,-1
COc1ccc(/C=C/C(=O)c2ccc3c(c2)OCO3)c(OC)c1,?,-14,29*,-5,0,-23
CC(C)(C)CN1CCN(Cc2nc(-c3ccc(F)cc3)cs2)CC1CCO (centres undefined),-1,·,·,3,·,·
COc1ccc(/C=N/n2c(-c3cc(C)[nH]n3)n[nH]c2=S)cc1OC,2,10,-1,93*,·,15
O=C(Nc1nnc(COc2ccc(Cl)cc2)s1)c1cccs1,-1,42,3,80*,-2,33
O=C(Nc1cccc(-c2nc3ccccc3s2)c1)c1ccc2c(c1)OCO2,-5,0,0,-123,-4,1
Cc1ccc(C(=O)Nc2cccc(C(=O)N/N=C/c3ccc(F)cc3)c2)cc1,0,·,·,-24,·,·
Cc1cc(C)n(-c2ccc(Oc3ccccc3)c(S(=O)(=O)O)c2)n1,?,-2,0,-3,-2,-1
O=C(COc1ccc(F)cc1)N(Cc1cccc(Br)c1)C1CCS(=O)(=O)C1 (centres undefined),0,·,·,65*,·,·
O=C(Nc1ccc(Cl)c(Cl)c1)N1N=CCC1c1ccccc1 (centres undefined),-3,0,-4,39,-1,3
O=S(=O)(c1ccc2nc(-c3ccco3)c(-c3ccco3)nc2c1)N1CCOCC1,9,2,2,65*,-7,-21
O=C(NCc1cccs1)C1CCCN(c2ncccn2)C1 (centres undefined),-2,0,-2,3,0,-3
COC(=O)c1c(C(=O)OC)c2cc(C(=O)c3ccccc3)ccn2c1Cl,29*,6,1,2,-4,27
CCCCN(C(C)=O)c1c(N)n(CCC)c(=O)n(CC(=O)Nc2cc(Cl)cc(Cl)c2)c1=O,3,0,12*,-13,2,3
CN(C(=O)/C=C/c1cnc2ccccc2c1)C1CCCCC1,4,-1,5,32,-8,-3
CCC(=O)Nc1ccc(NC(=O)CSc2nnc(-c3ccc(O)cc3)n2CC2CCCO2)cc1 (centres undefined),·,0,-4,2,-12,2
COc1ccc(C2C(C#N)=C(SCC(=O)Nc3ccc(C)cc3)NC3=C2C(=O)CC(C)(C)C3)cc1 (centres undefined),5,4,0,89*,-4,0
CN(C(=O)Cc1csc(-c2ccccc2)n1)c1c(N)n(Cc2ccccc2)c(=O)[nH]c1=O,1,·,·,·,·,·
O=C(O)c1cccc(-c2ccc(/C=c3/sc4nc5ccccc5n4c3=O)o2)c1,-13,-73,1,85*,·,-181
Fc1ccccc1NC(=S)N/N=C/c1ccccc1Br,0,0,11*,8,0,3
O=C(CSc1n[nH]c(-c2ccccc2)n1)Nc1ccc(N2CCOCC2)cc1,-1,1,0,51,0,-4
O=C(Nc1nnc(-c2ccc(Cl)cc2)o1)Nc1ccccc1F,0,-1,13*,20,·,0
Cc1cccc(NC(=O)C(=O)NCc2ccc3c(c2)OCO3)c1C,-1,0,-1,40,10*,-3
CCCCNc1nc2ccccc2[nH]1,6,1,-2,31,-6,-6
Cc1ccc(C(O)Cn2nc(C)cc2C)cc1 (centres undefined),8,·,·,·,·,·

# Assay outcomes deposited in PubChem by several laboratories.
